Experimental findings from the RNAGym collection of RNA variant scans (doi:10.1126/science.aae0568) are described below.

This sample holds only a part of the variants without activity.

Sequences and labels used below:
B1: tRNA (parent)
chain: GUUCCGUUGGCGUAAUGGUAACGCGUCUCCCUCCUAAGGAGAAGACUGCGGGUUCGAGUCCCGUACGGAACG

In the data set the parent is B1. As to the kind of experiment: yeast fitness relative to wild type (ratio to wild type); higher = fitter; tRNA-Arg(CCU), competitive growth, 37 C, YPD. A digest of the protocol: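 Gene amplicons from the start population and from each of six end populations were read by 100-nucleotide paired-end sequencing. Those end populations came from pooled Saccharomyces cerevisiae strains carrying tRNA-Arg(CCU) gene variants at the native locus, competed in YPD at 37°C for 24 hours. Fitness relative to wild type was worked out from changes in genotype frequencies. Genotypes needed ≥ 100 starting reads, and estimates < 0.5 were set to 0.5.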
For the variant U13G A65G C66A, the yeast fitness is ≤ 0.5.

Turning to U13G U28G C61U, the yeast fitness was 0.523.

For U13A U16A A43C, the yeast fitness was found to be 0.564.

Turning to U13C C29A G51C G63A, the yeast fitness is ≤ 0.5.

As for U13G A15C C30G C34A U35A U53C A57U C60G, the yeast fitness came out at 0.564.

As to U13A G48C C55G C66A, the yeast fitness was 0.584.

Regarding U13C C27G A40U C66U, the yeast fitness stood at 0.538.

U13C A20G C46U U47A: the yeast fitness was ≤ 0.5.

For U13G G68A, the yeast fitness is 0.798.

Turning to A14C A37G A57G, the yeast fitness stood at 0.625.

For the variant U13G A36C C46U, the yeast fitness was ≤ 0.5.

Regarding U13C A57U, the yeast fitness came to 0.753.

With U13C C31U A69U, the yeast fitness came out at 0.835.

In the case of U13C U26C C27G C34U A37U A43G A45G C46U, the yeast fitness is ≤ 0.5.

In the case of U13G U32G A45G C49U A70U, the yeast fitness is ≤ 0.5.

For the variant U13C A69U, the yeast fitness worked out at 1.07.

For the variant U13C U16G A43U, the yeast fitness worked out at 1.02.

Turning to U13C C30G C31A, the yeast fitness was ≤ 0.5.

In the case of U13G U28G A57U A65C A69C, the yeast fitness was ≤ 0.5.

For the variant A14C A36U A37G G52A A65U A70C, the yeast fitness is ≤ 0.5.

On to U13G U32C C33U C62U A65G, for which the yeast fitness is ≤ 0.5.

With U13G A21G, the yeast fitness amounted to 0.895.

With U13G A21C, the yeast fitness turned out to be 0.611.

As to U13A G48A, the yeast fitness amounted to 1.03.

Regarding U13G A40U, the yeast fitness came to 0.945.

On to U13G A36U A40C, for which the yeast fitness was ≤ 0.5.

With U13A U53A C61U, the yeast fitness is ≤ 0.5.

U13A G41A G67A: the yeast fitness came to 0.546.

With U13C A45C G56A, the yeast fitness worked out at 0.743.

For U13A U16A U54A A65G, the yeast fitness is ≤ 0.5.

With U13A G18A A69U, the yeast fitness was 0.618.

Consider U13C A36C U47C G67U, for which the yeast fitness is ≤ 0.5.

On to U13G C60U, for which the yeast fitness came to 0.747.

As for U13C A21G C31G U47C, the yeast fitness is 0.555.

On to U13G C24U A36G U47C G50A, for which the yeast fitness amounted to 0.518.

As for A14C A36U C60U A69U, the yeast fitness was ≤ 0.5.

For A14C A21C C27U, the yeast fitness was ≤ 0.5.

In the case of U13G U35C A70U, the yeast fitness amounted to 0.508.

On to U13G C46U A65G, for which the yeast fitness was 0.773.

Regarding U13C A20G C31U, the yeast fitness came out at 0.777.

Consider U13C C34G A40U A45C A57C C61U, for which the yeast fitness is ≤ 0.5.

In the case of U13G U54A G68C, the yeast fitness is ≤ 0.5.

As for U13A U32A A37U, the yeast fitness is ≤ 0.5.

For A14C A20U C66U, the yeast fitness is ≤ 0.5.

Regarding U13G A42C U54A G67C A69U, the yeast fitness was ≤ 0.5.

Take A14C A42C U47C: the yeast fitness is ≤ 0.5.

Take U13G A45U C55G: the yeast fitness is ≤ 0.5.

For the variant U13G A43C U54A A57G, the yeast fitness was ≤ 0.5.

Consider A14C A20G C27U U64A G67A, for which the yeast fitness was determined as 0.566.

In the case of U13C A20C A21C C46G, the yeast fitness is ≤ 0.5.

In the case of U13C A15U C27U A69U, the yeast fitness was ≤ 0.5.

As to U13C G23C C62A, the yeast fitness was ≤ 0.5.

For A14C A15C C34G A43C C49A, the yeast fitness stood at 0.627.

Consider U13G C27U C31U C34G A40G G63C, for which the yeast fitness was ≤ 0.5.

Turning to U13A G52A C55U, the yeast fitness was ≤ 0.5.

For the variant U13A G38C G58C, the yeast fitness was found to be 0.798.

In the case of U13G A57C, the yeast fitness came out at 0.599.

As to U13A U59C C66A, the yeast fitness was ≤ 0.5.

Turning to U13A U19A C24G C27U C33G G52C, the yeast fitness is ≤ 0.5.

As to U13A C62G C66A, the yeast fitness is ≤ 0.5.

As to U13C A43U G56A, the yeast fitness was 0.797.

As to U13G C22G C27A C61U, the yeast fitness is ≤ 0.5.

Take U13C G67U: the yeast fitness is 0.719.

For the variant U13C G67A, the yeast fitness was 0.848.

For U13C G67C, the yeast fitness was 0.771.

In the case of U13C G25C C31G, the yeast fitness is 0.877.

In the case of U13C G52A A69U, the yeast fitness was 0.689.

As to U13C G18A C46G U47A C49U C55G A57C, the yeast fitness is ≤ 0.5.

On to U13G A65U, for which the yeast fitness came to 0.896.

Regarding A14C A15G, the yeast fitness came to 0.675.

With U13A G50U G68C, the yeast fitness stood at 0.515.

As to U13C G25A C33G G41C C61G A65U, the yeast fitness is ≤ 0.5.

Consider U13C G48C A65G, for which the yeast fitness worked out at 0.655.

Regarding U13C A20G G39A G48C, the yeast fitness is ≤ 0.5.

On to U13G A43G, for which the yeast fitness stood at 0.902.

As for U13C C29G A36G G41A G48C A57U, the yeast fitness is ≤ 0.5.

Regarding U13G G38A, the yeast fitness stood at 0.781.

As for U13A G50C U59A, the yeast fitness is 0.594.

For U13C A36C A43C C60A, the yeast fitness was 0.566.

With U13A C62G A69G, the yeast fitness was determined as 0.571.

Regarding A14C A15U C62G, the yeast fitness is ≤ 0.5.

For A14C A20G C22U C49G G56C, the yeast fitness is ≤ 0.5.

U13C G58C A69U: the yeast fitness came to 0.7.

For the variant U13C C31U A57G U64A C66A A69C, the yeast fitness was ≤ 0.5.

For U13G C31G A43U C46G A70U, the yeast fitness is ≤ 0.5.

Turning to U13G A42C U64C, the yeast fitness was 0.715.

With U13C A15G G39A, the yeast fitness turned out to be 0.593.

As to U13A G23C U32G G58C C61A A65U, the yeast fitness is ≤ 0.5.

Consider U13C A37U, for which the yeast fitness stood at 0.543.

Take U13G A37C: the yeast fitness turned out to be 0.65.

For the variant U13C A20U G39C A43C C49A U53A, the yeast fitness was ≤ 0.5.

In the case of U13C G25A C31U G38C, the yeast fitness came to 0.659.

In the case of U13G A20U A42G U59A A65G, the yeast fitness was ≤ 0.5.

As to U13G G44A A57U, the yeast fitness was found to be 0.617.

For the variant U13C G51A A65C, the yeast fitness is ≤ 0.5.

Turning to U13G C24U G44A G58C, the yeast fitness is 0.508.

On to U13A G23C A37C G38A, for which the yeast fitness worked out at 0.554.

With U13C C24G, the yeast fitness was 0.672.

Consider U13G C29U G48A G56A, for which the yeast fitness is 0.55.

Consider U13C C22A U32A A36G A43U, for which the yeast fitness is ≤ 0.5.

Take U13C G23C U47C: the yeast fitness was ≤ 0.5.

As for U13C C62G, the yeast fitness worked out at 0.804.

Turning to U13A G50C, the yeast fitness worked out at 0.653.

Turning to U13C C31U A70C, the yeast fitness came out at 0.756.

As for U13C A20G A37U C61A, the yeast fitness was ≤ 0.5.

As to U13C U19C U26C C31A C61G, the yeast fitness was ≤ 0.5.

Regarding U13G U26G C33G U47A, the yeast fitness was determined as 0.602.

On to U13C C31U C55G G67C, for which the yeast fitness was ≤ 0.5.

On to U13C C31U G50C, for which the yeast fitness is ≤ 0.5.

In the case of U13G G25A U59C, the yeast fitness was determined as 0.681.

On to U13C C29A C33A U35C G51A, for which the yeast fitness is ≤ 0.5.

Consider U13G A40G U47C A69U, for which the yeast fitness came out at 0.653.

In the case of A14C A21U A45C A57G, the yeast fitness is ≤ 0.5.

As for U13C A14C U16C U64C A65C, the yeast fitness is ≤ 0.5.

With U13C A37G C49G C55U G56C G68A, the yeast fitness was ≤ 0.5.

In the case of U13A G17A U32A, the yeast fitness is ≤ 0.5.

For A14C A20G A36G C55U G68C, the yeast fitness was ≤ 0.5.

As for U13A G41A, the yeast fitness amounted to 0.714.

Turning to U13G G17U U28A G41C U64G, the yeast fitness is ≤ 0.5.

For the variant A14C A36G G41A G48C U59C, the yeast fitness stood at 0.7.

In the case of U13C A15U C46A C66U, the yeast fitness is ≤ 0.5.

In the case of U13G C34U A37U, the yeast fitness is ≤ 0.5.

Take U13C G38A C49U: the yeast fitness is ≤ 0.5.

On to U13G A43G U53A, for which the yeast fitness is 0.57.

Regarding U13C G23A G63A A70U, the yeast fitness is 0.527.

Regarding U13C A57U U59A A69G, the yeast fitness amounted to 0.561.

Consider A14C A21C C24U A36U A43U G58C, for which the yeast fitness is ≤ 0.5.

Take U13G C30U U32C: the yeast fitness was 0.686.

In the case of U13G U16A C24U G44A C49G, the yeast fitness is ≤ 0.5.

Consider U13A C62U, for which the yeast fitness stood at 1.05.

Consider U13C U26A, for which the yeast fitness was 0.982.

For U13C G18C G50C A57U C62U, the yeast fitness stood at 0.578.

Take A14C A15C G25C A57C C62G A69G: the yeast fitness was ≤ 0.5.

U13A G23C C27G U53C: the yeast fitness is ≤ 0.5.

As to U13C A36U U64C, the yeast fitness is ≤ 0.5.

As for U13G A40G C61U G63C, the yeast fitness is ≤ 0.5.

Turning to U13C G52C U53A C55G A69U, the yeast fitness was ≤ 0.5.

As for U13A G68U, the yeast fitness came to 0.824.

On to U13G C24U G56A, for which the yeast fitness amounted to 0.612.

With U13G G18C C30U C33G U47G, the yeast fitness worked out at 0.578.

On to U13C A20C A40G, for which the yeast fitness is ≤ 0.5.

Turning to A14C A40C G41C C55A A70U, the yeast fitness was ≤ 0.5.

Turning to A14C A21U C24A A37U A45U, the yeast fitness was ≤ 0.5.

With U13G U35G A40G C61A, the yeast fitness is ≤ 0.5.

Take U13G A20G U53G C66U: the yeast fitness is ≤ 0.5.

On to U13G C22U G25A C31A, for which the yeast fitness is 0.601.

With U13A G50C A70U, the yeast fitness was ≤ 0.5.

With A14C A37G A45C, the yeast fitness is ≤ 0.5.

As for U13C U16C A57G G68A A69G, the yeast fitness is ≤ 0.5.

Regarding U13A U47A C60A A69C, the yeast fitness was 0.525.

For U13C G63C, the yeast fitness is 0.742.

In the case of U13G C22U C31A C55U G63A A69C, the yeast fitness is ≤ 0.5.

As for U13C C33A G41A A45C U59C A65U, the yeast fitness was ≤ 0.5.

Consider U13C C34U G48C C61U G67A, for which the yeast fitness is ≤ 0.5.

Consider U13C C29A, for which the yeast fitness turned out to be 0.618.

On to U13G G39C C49G A65G, for which the yeast fitness is ≤ 0.5.

For U13G C30A, the yeast fitness turned out to be 0.715.

Turning to U13C U59C C66U G67U, the yeast fitness is 0.576.

On to U13C G25C C61U, for which the yeast fitness was found to be 1.14.

Turning to U13C U26C C31U, the yeast fitness came out at 0.784.

For the variant U13A U32C A65C, the yeast fitness was 0.539.

U13C G23C A36C G39A A43G: the yeast fitness is ≤ 0.5.

Regarding U13G U28A C30A C61G, the yeast fitness was ≤ 0.5.

Regarding U13C A43C, the yeast fitness stood at 1.28.

On to U13C A43U, for which the yeast fitness was found to be 1.04.

Consider U13C U47G, for which the yeast fitness is 0.625.

With U13G A37C U47A A70G, the yeast fitness was ≤ 0.5.
